Our source for the inhibition of growth values is ChEMBL document CHEMBL1944511, “Bakuchiol derivatives as novel and potent cytotoxic agents: a report” (Eur J Med Chem, 2012).

What all share (type): functional
Experiment [1] relates to MCF7. Kind of experiment: Growth inhibition of human MCF7 cells at 50 uM after 48 hrs by sulpharhodamine B assay. The settings on record: MCF7, 48 h, read-out: GI. Put shortly: (§1)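 This is the SRB protein-stain assay on adherent cells in RPMI-1640/MEM with 10% FCS. Each compound in DMSO (vehicle <0.2%) was applied at a single fixed concentration for 48 h. Cells were fixed with TCA and stained with SRB, and the dye was solubilised in Tris and read at 570/620 nm. Percent growth inhibition is relative to vehicle-treated controls, reported as mean ± SD of three experiments run in triplicate.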

Experiment [2] concerns THP-1. The experiment in a line: Growth inhibition of human THP1 cells at 30 uM after 48 hrs by sulpharhodamine B assay. The following applies: THP-1, 48 h, read-out: GI. Put shortly: (§2)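 Cells grown in RPMI-1640/MEM with 10% FCS, penicillin/streptomycin, 37 °C, 5% CO2. Seeded in 96-well plates, allowed to adhere overnight, then exposed 48 h to analogs in DMSO (vehicle <0.2% in controls). TCA-fixed, stained with 0.4% SRB in 1% acetic acid, dye solubilized in 10 mM Tris base, OD 570 nm (ref 620 nm). Mean ± SD of three experiments run in triplicate.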

In experiment [3] the test system is PC-3. Kind of experiment: Growth inhibition of human PC3 cells at 30 uM after 48 hrs by sulpharhodamine B assay. The following applies: PC-3, 48 h, read-out: GI. Put shortly:
as §2

Experiment [4] concerns A549. Kind of experiment: Growth inhibition of human A549 cells at 30 uM after 48 hrs by sulpharhodamine B assay. The following applies: A549, 48 h, read-out: GI. Put shortly: as §1
The test system of experiment [5] is HeLa. Kind of experiment: Growth inhibition of human HeLa cells at 30 uM after 48 hrs by sulpharhodamine B assay. The following applies: read-out: GI. Put shortly:
as §1

Experiment [6] relates to HeLa. The experiment in a line: Growth inhibition of human HeLa cells at 50 uM after 48 hrs by sulpharhodamine B assay. The following applies: read-out: GI. Put shortly: as §1
The subject of experiment [7] is OVCAR-5. The experiment in a line: Growth inhibition of human OVCAR5 cells at 30 uM after 48 hrs by sulpharhodamine B assay. The following applies: OVCAR-5, 48 h, read-out: GI. Put shortly: as §1
Experiment [8] has as its system PC-3. Kind of experiment: Growth inhibition of human PC3 cells at 50 uM after 48 hrs by sulpharhodamine B assay. The following applies: PC-3, 48 h, read-out: GI. Put shortly: as §2
In experiment [9] the test system is OVCAR-5. Kind of experiment: Growth inhibition of human OVCAR5 cells at 50 uM after 48 hrs by sulpharhodamine B assay. The settings on record: OVCAR-5, 48 h, read-out: GI. Put shortly: as §1
The test system of experiment [10] is IMR-32. The experiment in a line: Growth inhibition of human IMR32 cells at 30 uM after 48 hrs by sulpharhodamine B assay. The following applies: IMR-32, 48 h, read-out: GI. Put shortly:
as §1

The test system of experiment [11] is HEp-2. The experiment in a line: Growth inhibition of human Hep2 cells at 50 uM after 48 hrs by sulpharhodamine B assay. The following applies: HEp-2, 48 h, read-out: GI. Put shortly:
as §1

The subject of experiment [12] is THP-1. Kind of experiment: Growth inhibition of human THP1 cells at 50 uM after 48 hrs by sulpharhodamine B assay. The settings on record: THP-1, 48 h, read-out: GI. Put shortly: as §2
The test system of experiment [13] is A549. The experiment in a line: Growth inhibition of human A549 cells at 50 uM after 48 hrs by sulpharhodamine B assay. The settings on record: A549, 48 h, read-out: GI. Put shortly:
as §1

Experiment [14] concerns IMR-32. The experiment in a line: Growth inhibition of human IMR32 cells at 50 uM after 48 hrs by sulpharhodamine B assay. The settings on record: IMR-32, 48 h, read-out: GI. Put shortly:
as §1

The subject of experiment [15] is MCF7. Kind of experiment: Growth inhibition of human MCF7 cells at 30 uM after 48 hrs by sulpharhodamine B assay. The settings on record: MCF7, 48 h, read-out: GI. Put shortly:
as §1

Experiment [16] has as its system HEp-2. Kind of experiment: Growth inhibition of human Hep2 cells at 30 uM after 48 hrs by sulpharhodamine B assay. The settings on record: HEp-2, 48 h, read-out: GI. Put shortly:
as §1

The subject of experiment [17] is OVCAR-5. Kind of experiment: Growth inhibition of human OVCAR5 cells at 20 uM after 48 hrs by sulpharhodamine B assay. The settings on record: OVCAR-5, 48 h, read-out: GI. Put shortly:
(§3)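 Cells grown at 37 °C, 5% CO2 in RPMI-1640/MEM with 10% FCS and penicillin/streptomycin, then seeded in 96-well plates and allowed to adhere overnight. Compound was added in DMSO (vehicle <0.2% in untreated controls) and incubated 48 h. Cells were fixed with ice-cold TCA, stained with 0.4% SRB in 1% acetic acid, and the dye solubilised in 10 mM Tris-base. OD read at 570 nm (reference 620 nm).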

Experiment [18] relates to THP-1. The experiment in a line: Growth inhibition of human THP1 cells at 20 uM after 48 hrs by sulpharhodamine B assay. The following applies: THP-1, 48 h, read-out: GI. Put shortly: as §2
Experiment [19] deals with PC-3. The experiment in a line: Growth inhibition of human PC3 cells at 20 uM after 48 hrs by sulpharhodamine B assay. The settings on record: PC-3, 48 h, read-out: GI. Put shortly:
as §1

The test system of experiment [20] is A549. The experiment in a line: Growth inhibition of human A549 cells at 20 uM after 48 hrs by sulpharhodamine B assay. The settings on record: A549, 48 h, read-out: GI. Put shortly: as §1
Experiment [21] concerns IMR-32. The experiment in a line: Growth inhibition of human IMR32 cells at 20 uM after 48 hrs by sulpharhodamine B assay. The settings on record: IMR-32, 48 h, read-out: GI. Put shortly:
as §1

A further experiment concerns DU-145. The experiment in a line: Growth inhibition of human DU145 cells at 20 uM after 48 hrs by sulpharhodamine B assay. The settings on record: DU-145, 48 h, read-out: GI. Put shortly: as §1
A further experiment relates to HCT-15. The experiment in a line: Growth inhibition of human HCT15 cells at 20 uM after 48 hrs by sulpharhodamine B assay. The settings on record: HCT-15, 48 h, read-out: GI. Put shortly:
as §1

For experiment [22], the system named is HeLa. Kind of experiment: Growth inhibition of human HeLa cells at 20 uM after 48 hrs by sulpharhodamine B assay. The settings on record: read-out: GI. Put shortly: as §3

As for `C=C[C@@](C)(/C=C/c1ccc(OC)cc1)CCC=C(C)C`, the inhibition of growth at 50 µM with MCF7 [1] was determined as 18%; in the experiment with HeLa [6], 43%; with PC-3 [8], 44%; in the experiment with OVCAR-5 [9], 37%; with HEp-2 [11], 40%; with THP-1 [12] it was 45%. Further, the figures for the inhibition of growth at 50 µM in the experiment on A549 [13] and in the experiment with IMR-32 [14] were 12% and 30%, respectively. Besides, the inhibition of growth at 30 µM is 29% with THP-1 [2]; 31% in the experiment on PC-3 [3]; 34% in the experiment on A549 [4]; 28% in the experiment with HeLa [5]; 29% with OVCAR-5 [7]; 23% in the experiment on IMR-32 [10]. Further, the results for the inhibition of growth at 30 µM in the experiment on MCF7 [15] and in the experiment on HEp-2 [16] were 37% and 22%, respectively.
With `C=C[C@@](C)(/C=C/c1ccc(OC(=O)CCCCCCCCC)cc1)CCC=C(C)C`, the inhibition of growth at 50 µM worked out at 10% with MCF7 [1]; 50% in the experiment with HeLa [6]; 50% in the experiment on PC-3 [8]; 42% in the experiment with OVCAR-5 [9]; 30% with HEp-2 [11]; 52% with THP-1 [12]. Further, the results for the inhibition of growth at 50 µM in the experiment on A549 [13] and with IMR-32 [14] were 48% and 52%, respectively. The inhibition of growth at 30 µM stood at 39% in the experiment on THP-1 [2]; 27% in the experiment with PC-3 [3]; 33% with A549 [4]; 24% in the experiment with HeLa [5]; 29% with OVCAR-5 [7]; 22% in the experiment with IMR-32 [10]. Besides, the inhibition of growth at 30 µM in the experiment on MCF7 [15] was found to be 12%; in the experiment with HEp-2 [16] it was 16%.
On to `O=c1[nH]cc(F)c(=O)[nH]1` [FLUOROURACIL], for which the inhibition of growth at 20 µM is 75% with OVCAR-5 [17]; 85% in the experiment on THP-1 [18]; 75% in the experiment with PC-3 [19]; 76% in the experiment with A549 [20]; 79% with IMR-32 [21]; 75% with DU-145. The inhibition of growth at 20 µM in the experiment on HCT-15 came to 63%; in the experiment with HeLa [22] it was 71%.
